According to ChEMBL document CHEMBL3525900, “Pharmacokinetics, distribution, and metabolism of [14C]sunitinib in rats, monkeys, and humans” (Drug Metab Dispos, 2012):

Columns and labels:
[1] = Apparent terminal half life in male Sprague-Dawley rat plasma at 15 mg/kg, po administered as single dose by LC/MS/MS analysis; type: ADME, organism-based; set-up: dose 15 mg/kg, dosed compound name [14C]Sunitinib, route oral; conditions: read-out: t1/2 lambda z (converted)
How it was run: (§1)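 Single dose of [14C]sunitinib L-malate as free base, 50 µCi/kg. IV dose was 5 mg/kg by tail vein in 5 females. Oral dose was 15 mg/kg by gavage in 3 females and 3 males. Total radioactivity was by scintillation counting. […] Cmax was read from raw data, t½ by log-linear regression, AUC by linear trapezoidal rule.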

[2] = Clearance in female Sprague-Dawley rat plasma at 5 mg/kg, iv administered as single dose by LC/MS/MS analysis; type: ADME, organism-based; set-up: dose 5 mg/kg, dosed compound name [14C]Sunitinib, route intravenous
How it was run: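 Female rats (5) were given a single tail-vein bolus of [14C]sunitinib L-malate at 5 mg/kg free base (50 µCi/kg). […] Parameters were noncompartmental, with AUC by the linear trapezoidal rule.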

[3] = Drug excretion in urine of female cynomolgus monkey at 6 mg/kg, po administered as single dose by liquid scintillation counting; type: ADME, organism-based, Macaca fascicularis; set-up: dose 6 mg/kg, dosed compound name [14C]Sunitinib, route oral; conditions: in vivo
[4] = Drug excretion in feces of female Sprague-Dawley rat at 15 mg/kg, po administered as single dose by liquid scintillation counting; type: ADME, organism-based; set-up: dose 15 mg/kg, dosed compound name [14C]Sunitinib, route oral; conditions: in vivo
[5] = AUC (0 to infinity) in female Sprague-Dawley rat plasma at 5 mg/kg, iv administered as single dose by LC/MS/MS analysis; type: ADME, organism-based; set-up: time infinity, dose 5 mg/kg, dosed compound name [14C]Sunitinib, route intravenous; how it was run: as §1
[6] = Cmax in human plasma at 50 mg, po administered as single dose by LC/MS/MS analysis; type: ADME, organism-based; set-up: dose 50 mg, route oral, dosed compound name [14C]Sunitinib
How it was run: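 This was an open-label, single-dose, single-centre phase I study in eight male subjects. Each received one oral 50 mg dose of [14C]sunitinib (100 µCi). Plasma sunitinib was measured by a validated LC-MS-MS method. Cmax was read directly from the raw concentration–time data.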

[7] = Drug excretion in feces of female cynomolgus monkey at 6 mg/kg, po administered as single dose by liquid scintillation counting; type: ADME, organism-based, Macaca fascicularis; set-up: dose 6 mg/kg, dosed compound name [14C]Sunitinib, route oral; conditions: in vivo
[8] = Tmax in female cynomolgus monkey plasma at 6 mg/kg, po administered as single dose by LC/MS/MS analysis; type: ADME, organism-based, Macaca fascicularis; set-up: dose 6 mg/kg, dosed compound name [14C]Sunitinib, route oral
[9] = Apparent terminal half life in female Sprague-Dawley rat plasma at 5 mg/kg, iv administered as single dose by LC/MS/MS analysis; type: ADME, organism-based; set-up: dose 5 mg/kg, dosed compound name [14C]Sunitinib, route intravenous; conditions: read-out: t1/2 lambda z (converted); how it was run: as §1
[10] = Tmax in male cynomolgus monkey plasma at 6 mg/kg, po administered as single dose by LC/MS/MS analysis; type: ADME, organism-based, Macaca fascicularis; set-up: dose 6 mg/kg, dosed compound name [14C]Sunitinib, route oral
[11] = Drug excretion in urine of human at 50 mg, po administered as single dose by liquid scintillation counting; conditions: in vivo
[12] = Cmax in male Sprague-Dawley rat plasma at 15 mg/kg, po administered as single dose by LC/MS/MS analysis; type: ADME, organism-based; set-up: dose 15 mg/kg, dosed compound name [14C]Sunitinib, route oral; how it was run: as §1
[13] = Terminal half life in female cynomolgus monkey plasma at 6 mg/kg, po administered as single dose by LC/MS/MS analysis; type: ADME, organism-based, Macaca fascicularis; set-up: dose 6 mg/kg, dosed compound name [14C]Sunitinib, route oral; conditions: read-out: beta t1/2 (converted)
[14] = Tmax in male Sprague-Dawley rat plasma at 15 mg/kg, po administered as single dose by LC/MS/MS analysis; type: ADME, organism-based; set-up: dose 15 mg/kg, dosed compound name [14C]Sunitinib, route oral
[15] = Drug excretion in feces of female Sprague-Dawley rat at 5 mg/kg, iv administered as single dose by liquid scintillation counting; type: ADME, organism-based; set-up: dose 5 mg/kg, dosed compound name [14C]Sunitinib, route intravenous; conditions: in vivo
[16] = Drug excretion in urine of female Sprague-Dawley rat at 5 mg/kg, iv administered as single dose by liquid scintillation counting; type: ADME, organism-based; set-up: dose 5 mg/kg, dosed compound name [14C]Sunitinib, route intravenous; conditions: in vivo
[17] = Apparent oral clearance in human plasma at 50 mg, po administered as single dose by LC/MS/MS analysis; type: ADME, organism-based; set-up: dosed compound name [14C]Sunitinib
[18] = Drug excretion in feces of male cynomolgus monkey at 6 mg/kg, po administered as single dose by liquid scintillation counting; type: ADME, organism-based, Macaca fascicularis; set-up: dose 6 mg/kg, dosed compound name [14C]Sunitinib, route oral; conditions: in vivo
[19] = Drug excretion in urine of male cynomolgus monkey at 6 mg/kg, po administered as single dose by liquid scintillation counting; type: ADME, organism-based, Macaca fascicularis; set-up: dose 6 mg/kg, dosed compound name [14C]Sunitinib, route oral; conditions: in vivo
[20] = AUC (0 to infinity) in male Sprague-Dawley rat plasma at 15 mg/kg, po administered as single dose by LC/MS/MS analysis; type: ADME, organism-based; set-up: time infinity, dose 15 mg/kg, dosed compound name [14C]Sunitinib, route oral; how it was run: as §1
[21] = Cmax in female cynomolgus monkey plasma at 6 mg/kg, po administered as single dose by LC/MS/MS analysis; type: ADME, organism-based, Macaca fascicularis; set-up: dose 6 mg/kg, dosed compound name [14C]Sunitinib, route oral
How it was run: (§2)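 Cynomolgus monkeys were given a single oral gavage of [14C]sunitinib L-malate at 6 mg/kg (37 µCi/kg). Heparinized femoral-vein blood was taken at pre-dose and 0.5–336 h. […] Cmax was read directly from the raw concentration data.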

[22] = AUC (0 to infinity) in female Sprague-Dawley rat plasma at 15 mg/kg, po administered as single dose by LC/MS/MS analysis; type: ADME, organism-based; set-up: time infinity, dose 15 mg/kg, dosed compound name [14C]Sunitinib, route oral; how it was run: as §1
[23] = AUC (0 to infinity) in male cynomolgus monkey plasma at 6 mg/kg, po administered as single dose by LC/MS/MS analysis; type: ADME, organism-based, Macaca fascicularis; set-up: time infinity, dose 6 mg/kg, dosed compound name [14C]Sunitinib, route oral
How it was run: (§3)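 Cynomolgus monkeys of both sexes received one oral gavage of [14C]sunitinib L-malate at 6 mg/kg (37 µCi/kg). Femoral-vein blood was taken into heparin from 0.5 to 336 h. Plasma was kept cold and protected from light, then stored at -80 °C. Total radioactivity was by scintillation counting and sunitinib by methanol-extraction LC-MS-MS. Cmax was from raw data, t½ from the log-linear terminal slope, AUC(0-∞) by linear trapezoidal rule.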

[24] = Volume of distribution at steady state in female Sprague-Dawley rat plasma at 5 mg/kg, iv administered as single dose by LC/MS/MS analysis; type: ADME, organism-based; set-up: dose 5 mg/kg, dosed compound name [14C]Sunitinib, route intravenous; conditions: read-out: Vdss
[25] = AUC (0 to infinity) in human plasma at 50 mg, po administered as single dose by LC/MS/MS analysis; type: ADME, organism-based; set-up: dose 50 mg, route oral, time infinity, dosed compound name [14C]Sunitinib
How it was run: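 Open-label phase I study in 8 subjects given one 50 mg oral dose of [14C]sunitinib (100 µCi). Plasma total radioactivity was counted by scintillation on triplicate 0.25 mL aliquots. Sunitinib was quantified by LC-MS-MS. Noncompartmental analysis: Cmax read directly, terminal t½ = ln(2)/slope of the log-concentration regression, AUC by linear trapezoidal rule to the last detectable concentration.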

[26] = Drug excretion in urine of female Sprague-Dawley rat at 15 mg/kg, po administered as single dose by liquid scintillation counting; type: ADME, organism-based; set-up: dose 15 mg/kg, dosed compound name [14C]Sunitinib, route oral; conditions: in vivo
[27] = Drug excretion in urine of male Sprague-Dawley rat at 15 mg/kg, po administered as single dose by liquid scintillation counting; type: ADME, organism-based; set-up: dose 15 mg/kg, dosed compound name [14C]Sunitinib, route oral; conditions: in vivo
[28] = Drug excretion in feces of male Sprague-Dawley rat at 15 mg/kg, po administered as single dose by liquid scintillation counting; type: ADME, organism-based; set-up: dose 15 mg/kg, dosed compound name [14C]Sunitinib, route oral; conditions: in vivo
[29] = Terminal half life in male cynomolgus monkey plasma at 6 mg/kg, po administered as single dose by LC/MS/MS analysis; type: ADME, organism-based, Macaca fascicularis; set-up: dose 6 mg/kg, dosed compound name [14C]Sunitinib, route oral; conditions: read-out: beta t1/2 (converted)
[30] = Drug excretion in feces of human at 50 mg, po administered as single dose by liquid scintillation counting; conditions: in vivo
[31] = Retention time of compound by LC/MS/MS analysis; type: physicochemical; set-up: dosed compound name [14C]Sunitinib
[32] = AUC (0 to infinity) in female cynomolgus monkey plasma at 6 mg/kg, po administered as single dose by LC/MS/MS analysis; type: ADME, organism-based, Macaca fascicularis; set-up: time infinity, dose 6 mg/kg, dosed compound name [14C]Sunitinib, route oral; how it was run: as §3
[33] = Apparent terminal half life in female Sprague-Dawley rat plasma at 15 mg/kg, po administered as single dose by LC/MS/MS analysis; type: ADME, organism-based; set-up: dose 15 mg/kg, dosed compound name [14C]Sunitinib, route oral; conditions: read-out: t1/2 lambda z (converted); how it was run: as §1
[34] = Cmax in female Sprague-Dawley rat plasma at 15 mg/kg, po administered as single dose by LC/MS/MS analysis; type: ADME, organism-based; set-up: dose 15 mg/kg, dosed compound name [14C]Sunitinib, route oral; how it was run: as §1
[35] = Cmax in male cynomolgus monkey plasma at 6 mg/kg, po administered as single dose by LC/MS/MS analysis; type: ADME, organism-based, Macaca fascicularis; set-up: dose 6 mg/kg, dosed compound name [14C]Sunitinib, route oral; how it was run: as §2
[36] = Terminal half life in human plasma at 50 mg, po administered as single dose by LC/MS/MS analysis; type: ADME, organism-based; set-up: dosed compound name [14C]Sunitinib; conditions: read-out: beta t1/2 (converted)
[37] = Cmax in female Sprague-Dawley rat plasma at 5 mg/kg, iv administered as single dose by LC/MS/MS analysis; type: ADME, organism-based; set-up: dose 5 mg/kg, dosed compound name [14C]Sunitinib, route intravenous; how it was run: as §1
[38] = Tmax in human plasma at 50 mg, po administered as single dose by LC/MS/MS analysis; type: ADME, organism-based; set-up: dosed compound name [14C]Sunitinib
[39] = Tmax in female Sprague-Dawley rat plasma at 15 mg/kg, po administered as single dose by LC/MS/MS analysis; type: ADME, organism-based; set-up: dose 15 mg/kg, dosed compound name [14C]Sunitinib, route oral

CCN(CC)CCNC(=O)c1c(C)[nH]c(/C=C2\C(=O)Nc3ccc(F)cc32)c1C [SUNITINIB]
half-life [1]: 8 h | clearance [2]: 13 mL/min/kg | Compound recovery [3]: 0.2% | Compound recovery [4]: 11.5% | AUC(0-inf) [5]: 7200 ng·h/mL | Cmax [6]: 24.4 ng/mL | Compound recovery [7]: 9.2% | Tmax [8]: 4 h | half-life [9]: 7.4 h | Tmax [10]: 5 h | Compound recovery [11]: 6.4% | Cmax [12]: 963 ng/mL | half-life [13]: 16 h | Tmax [14]: 3 h | Compound recovery [15]: 22.6% | Compound recovery [16]: 0.3% | CL/F [17]: 832 mL/min | Compound recovery [18]: 8.8% | Compound recovery [19]: 0.2% | AUC(0-inf) [20]: 11800 ng·h/mL | Cmax [21]: 83 ng/mL | AUC(0-inf) [22]: 24000 ng·h/mL | AUC(0-inf) [23]: 1450 ng·h/mL | Vd [24]: 3.36 L/kg | AUC(0-inf) [25]: 1060 ng·h/mL | Compound recovery [26]: 0.6% | Compound recovery [27]: 0.5% | Compound recovery [28]: 5.8% | half-life [29]: 18 h | Compound recovery [30]: 13.6% | Retention_time [31]: 4 min | AUC(0-inf) [32]: 1100 ng·h/mL | half-life [33]: 7.2 h | Cmax [34]: 1250 ng/mL | Cmax [35]: 92 ng/mL | half-life [36]: 50.9 h | Cmax [37]: 1820 ng/mL | Tmax [38]: 8 h | Tmax [39]: 4 h
